Laboratory results taken from ChEMBL document CHEMBL1146134, “Synthesis and antifungal activity of 6-hydroxycinnolines” (2006).
≈ marks a conversion by molar mass, not a printed value.

Key:
Assay type in all cases: functional
Cryptococcus neoformans = test: Antifungal activity against Cryptococcus neoformans KCCM 50564
How it was run: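 Growth inhibition measured as MIC by twofold broth dilution in modified Sabouraud dextrose broth. Inoculum near 1 × 10⁵ cells/mL. Final agent concentrations spanned 0.2 to 100. 5-Fluorocytosine was run as standard.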

Candida albicans = test: Antifungal activity against Candida albicans KCCM 50235
How it was run: (§1)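 Twofold broth dilution MIC in modified Sabouraud dextrose broth. Inoculum approximately 1 × 10⁵ cells/mL. Final agent concentrations ranged 0.2 to 100. Incubated at 37 °C and read after 1 day. MIC determined against 5-fluorocytosine as standard.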

Pichia kudriavzevii = test: Antifungal activity against Candida krusei KCCM 11655; how it was run: as §1
Aspergillus niger = test: Antifungal activity against Aspergillus niger KCTC 1231
How it was run: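 MIC by twofold serial dilution in modified Sabouraud dextrose broth, with roughly 1 × 10⁵ cells/mL inoculum. Final test concentrations ranged 0.2 to 100. Plates held at 37 °C and read after 2 days. 5-Fluorocytosine served as reference agent.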

Candida tropicalis = test: Antifungal activity against Candida tropicalis KCCM 50662; how it was run: as §1

Structure (SMILES)	MIC (Cryptococcus neoformans)	MIC (Candida albicans)	MIC (Pichia kudriavzevii)	MIC (Aspergillus niger)	MIC (Candida tropicalis)
COC(=O)c1c(N)nnc2c(C)c(C)c(O)c(Sc3ccc(C)cc3)c12	6.3 µg/mL (≈ 17.1 µM)	> 50 µg/mL	3.2 µg/mL (≈ 8.66 µM)	25 µg/mL (≈ 67.7 µM)	25 µg/mL (≈ 67.7 µM)
COC(=O)c1c(N)nnc2c(C)c(C)c(O)c(Sc3cccc(C)c3)c12	1.6 µg/mL (≈ 4.33 µM)	> 50 µg/mL	> 50 µg/mL	> 50 µg/mL	> 50 µg/mL
COC(=O)c1c(N)nnc2c(C)c(C)c(O)c(Sc3ccc(C)c(C)c3)c12	1.6 µg/mL (≈ 4.17 µM)	> 50 µg/mL	3.2 µg/mL (≈ 8.34 µM)	12.5 µg/mL (≈ 32.6 µM)	25 µg/mL (≈ 65.2 µM)
COC(=O)c1c(N)nnc2c(C)c(C)c(O)c(Cl)c12	25 µg/mL (≈ 88.7 µM)	> 50 µg/mL	25 µg/mL (≈ 88.7 µM)	6.3 µg/mL (≈ 22.4 µM)	50 µg/mL (≈ 177 µM)
Nc1nc(=O)[nH]cc1F [FLUCYTOSINE]	12.5 µg/mL (≈ 96.8 µM)	6.3 µg/mL (≈ 48.8 µM)	6.3 µg/mL (≈ 48.8 µM)	12.5 µg/mL (≈ 96.8 µM)	12.5 µg/mL (≈ 96.8 µM)

Now from value to compound:

MIC (Cryptococcus neoformans)	MIC (Candida albicans)	MIC (Pichia kudriavzevii)	MIC (Aspergillus niger)	MIC (Candida tropicalis)	Structure (SMILES)
50 µg/mL (≈ 141 µM)	> 50 µg/mL	50 µg/mL (≈ 141 µM)	> 50 µg/mL	> 50 µg/mL	COC(=O)C(C#N)C1=C(Sc2ccc(C)cc2)C(=O)C(C)=C(C)C1=O (stereo not given)
50 µg/mL (≈ 139 µM)	50 µg/mL (≈ 139 µM)	25 µg/mL (≈ 69.6 µM)	50 µg/mL (≈ 139 µM)	50 µg/mL (≈ 139 µM)	COC(=O)C(C#N)C1=C(Sc2cccc(F)c2)C(=O)C(C)=C(C)C1=O (stereo not given)
> 50 µg/mL	50 µg/mL (≈ 135 µM)	> 50 µg/mL	50 µg/mL (≈ 135 µM)	50 µg/mL (≈ 135 µM)	COC(=O)C(C#N)C1=C(Sc2ccc(C)c(C)c2)C(=O)C(C)=C(C)C1=O (stereo not given)
12.5 µg/mL (≈ 36.6 µM)	50 µg/mL (≈ 146 µM)	50 µg/mL (≈ 146 µM)	50 µg/mL (≈ 146 µM)	50 µg/mL (≈ 146 µM)	COC(=O)C(C#N)C1=C(Sc2ccccc2)C(=O)C(C)=C(C)C1=O (stereo not given)
50 µg/mL (≈ 141 µM)	> 50 µg/mL	1.6 µg/mL (≈ 4.5 µM)	> 50 µg/mL	> 50 µg/mL	COC(=O)C(C#N)C1=C(Sc2cccc(C)c2)C(=O)C(C)=C(C)C1=O (stereo not given)
6.3 µg/mL (≈ 23.5 µM)	50 µg/mL (≈ 187 µM)	25 µg/mL (≈ 93.4 µM)	25 µg/mL (≈ 93.4 µM)	50 µg/mL (≈ 187 µM)	COC(=O)C(C#N)C1=C(Cl)C(=O)C(C)=C(C)C1=O (stereo not given)
1.6 µg/mL (≈ 4.5 µM)	> 50 µg/mL	6.3 µg/mL (≈ 17.7 µM)	12.5 µg/mL (≈ 35.2 µM)	25 µg/mL (≈ 70.3 µM)	COC(=O)c1c(N)nnc2c(C)c(C)c(O)c(Sc3ccccc3)c12
6.3 µg/mL (≈ 16.9 µM)	> 50 µg/mL	25 µg/mL (≈ 67 µM)	1.6 µg/mL (≈ 4.28 µM)	50 µg/mL (≈ 134 µM)	COC(=O)c1c(N)nnc2c(C)c(C)c(O)c(Sc3cccc(F)c3)c12
